Measurements as given in article PMC7526717 (Journal of Clinical Oncology, 2020).
Where “and” joins values, the source holds several entries; their conditions need not be identical. Identical values can stand only once. Entries after “also recorded” stand apart in the source; their conditions may differ. Like-named read-outs stand apart in the source and are kept apart here. Each block holds one compound with its values, some of them ahead of it.

Columns and labels:
[1] = Plasma pharmacokinetics in patients; format: in vivo, human
[2] = Phase I study safety: TEAEs, DLTs, MTD; format: in vivo, human; conditions: for MTD: maximum dose evaluated 200 mg twice a day
Outline: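 Oral test compound was given at 20-200 mg twice a day or 100-250 mg once daily in 28-day cycles, using pharmacologically guided 3 + 3 escalation. A level was safe with zero DLTs in three or one in six patients. AEs were recorded from consent to 30 days after last dose and investigator-graded by CTCAE v4.03. Safety population: all patients dosed.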

[3] = tested on: advanced GIST; conditions: cited from earlier work
[4] = tested on: VEGFR2; conditions: cited from earlier work
[5] = tested on: advanced gastrointestinal stromal tumor (GIST); test: Phase I study efficacy, investigator assessed, RECIST version 1.1; format: in vivo, human; conditions: 150 mg once daily
Outline: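 Patients with advanced GIST after ≥1 prior systemic therapy received oral test compound 150 mg once daily in 28-day cycles, in dose-escalation or expansion. Imaging at screening, after cycles 2, 4 and 6, then every three cycles and at final visit. Responses were investigator-assessed per RECIST 1.1 and confirmed about 28 days later. Intent-to-treat population, grouped by line of therapy.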

[6] = tested on: BRAF; conditions: cited from earlier work
[7] = tested on: TIE2; conditions: cited from earlier work
[8] = tested on: PDGFRB; conditions: cited from earlier work
[9] = tested on: metastatic GIST; conditions: first-line; cited from earlier work
[10] = tested on: GIST; conditions: cited from earlier work
[11] = tested on: GIST; conditions: cited from earlier work; remark: listed apart in the source
[12] = 150 mg once daily, cycle 1 day 15

- accumulation [1, 12]: 4.6- to 5.3 fold
- exposure (AUC) relative to parent ripretinib ([1]; 15 days of dosing at 150 mg once daily): approximately 129%
- exposure (AUC) relative to parent ripretinib ([1]; single 150-mg doses): approximately 49%
Compound: CCn1c(=O)c(-c2cc(NC(=O)Nc3ccccc3)c(F)cc2Br)cc2cnc(N)cc21 [DP-5439]

Compound: CCn1c(=O)c(-c2cc(NC(=O)Nc3ccccc3)c(F)cc2Br)cc2cnc(NC)cc21 [Ripretinib, 1-[4-bromo-5-[1-ethyl-7-(methylamino)-2-oxo-1,2-dihydro-1,6-naphthyridin-3-yl]-2-fluorophenyl]-3-phenylurea]
- DLT ([2]; 100 mg twice a day (n = 12)): asymptomatic grade 3 lipase elevation
- DLT ([2]; 150 mg once daily (n = 12)): asymptomatic grade 4 creatine phosphokinase increase
- DLT ([2]; 200 mg twice a day (n = 7)): asymptomatic grade 3 lipase elevation
- Alopecia, Total Grades 1–4 ([2]; GIST, 150 mg once daily): 88 [62.0%] No. (%) and 88 (62.0%) No. (%)
- Constipation, Total Grades 1–4 ([2]; GIST, 150 mg once daily): 56 [39.4%] No. (%)
- Decreased appetite, Total Grades 1–4 ([2]; GIST, 150 mg once daily): 48 [33.8%] No. (%)
- Diarrhea, Total Grades 1–4 ([2]; GIST, 150 mg once daily): 47 [33.1%] No. (%)
- Fatigue, Total Grades 1–4 ([2]; GIST, 150 mg once daily): 78 [54.9%] No. (%)
- Lipase increased, Grade 3/4 ([2]; GIST, 150 mg once daily): 25 (17.6%) No. (%)
- Myalgia, Total Grades 1–4 ([2]; GIST, 150 mg once daily): 69 [48.6%] No. (%)
- Nausea, Total Grades 1–4 ([2]; GIST, 150 mg once daily): 65 [45.8%] No. (%)
- PPES, Total Grades 1–4 ([2]; GIST, 150 mg once daily): 62 [43.7%] No. (%)
- TEAEs leading to a dose reduction ([2]; GIST, 150 mg once daily): 26 (18.3%) patients (%)
- TEAEs leading to treatment interruption ([2]; GIST, 150 mg once daily): 77 (54.2%) patients (%)
- Treatment-emergent SAE: abdominal pain ([2]; GIST, 150 mg once daily): 14 [9.9%] n [%]
- Treatment-emergent SAE: cancer surgery ([2]; GIST, 150 mg once daily): 7 [4.9%] n [%]
- Treatment-emergent SAE: death ([2]; GIST, 150 mg once daily): 11 [7.7%] n [%]
- Treatment-emergent SAE: sepsis ([2]; GIST, 150 mg once daily): 6 [4.2%] n [%]
- patients who discontinued study treatment because of PPES ([2]; GIST, 150 mg once daily): no patients
- Any TEAE ([2]; GIST, 150 mg once daily, total): 142 (100%) No. (%)
- Any TEAE, grade 3 and 4 ([2]; all patients): 173 (67.1%) No. (%)
- Any TEAE, grade All ([2]; all patients): 257 (99.6%) No. (%)
- TEAEs leading to a dose reduction ([2]; all patients): 38 (14.7%) patients (%)
- TEAEs leading to treatment interruption ([2]; all patients): 127 (49.2%) patients (%)
- Treatment-emergent SAE: abdominal pain ([2]; all patients): 17 [6.6%] n [%]
- Treatment-emergent SAE: cancer surgery ([2]; all patients): 10 [3.9%] n [%]
- Treatment-emergent SAE: death ([2]; all patients): 16 [6.2%] n [%]
- Treatment-emergent SAE: dyspnea ([2]; all patients): 8 [3.1%] n [%]
- discontinued study treatment secondary to a drug-related TEAE ([2]; all patients): 16 (6.2%) patients (%)
- treatment-emergent serious adverse event (SAE) ([2]; all patients): 137 (53.1%) patients (%)
- DLTs reported ([2]; dose-escalation phase): Three
- patients at each dose level who experienced a DLT ([2]; dose-escalation phase): < 33%
- RP2D ([2]; in vivo): 150 mg once daily
- MTD [2]: no maximum tolerated dose was reached
- MTD ([2]; listed as ripretinib): not reached; also recorded: No MTD was reached
- Cmax higher compared with cycle 1 day 1 [1, 12]: 61%
- accumulation on the basis of AUC0-12h ([1]; 150 mg once daily, cycle 1 day 15 vs day 1): 66%
- Tmax ([1]; human, plasma, oral, time to Tmax, single doses, fasting, cycle 1 day 1): 2 to 10 h
- CV% for Cmax and AUC0-24h ([1]; single doses with PK data for at least 10 patients): 35%-60%
- mPFS [3]: 6.3 month
- inhibition in vitro [4]: inhibits
- Duration of response, median (95% CI) ([5]; fourth line or greater): 17.5 months
- ORR (95% CI) ([5]; fourth line or greater): 7.2%
- PFS, median (95% CI) ([5]; fourth line or greater): 5.5 months
- probability of PFS at 12 months ([5]; fourth line or greater): 21.2%
- Duration of response, median (95% CI) ([5]; second line): 18.4 months
- ORR (95% CI) ([5]; second line): 19.4%
- PFS, median (95% CI) ([5]; second line): 10.7 months
- probability of PFS at 12 months ([5]; second line): 33.5%
- ORR (95% CI) ([5]; third line): 14.3%
- PFS, median (95% CI) ([5]; third line): 8.3 months
- probability of PFS at 12 months ([5]; third line): 29.2%
- Duration of response, median (95% CI) ([5]; total): 18.4 months
- ORR (95% CI) ([5]; total): 11.3%
- inhibition in vitro [6]: inhibits
- inhibition in vitro [7]: inhibits
- inhibition in vitro [8]: inhibits

Compound: Cc1ccc(NC(=O)c2ccc(CN3CCN(C)CC3)cc2)cc1Nc1nccc(-c2cccnc2)n1 [imatinib]
- mPFS [9]: 1.7-2 years

Compound: CNC(=O)c1cc(Oc2ccc(NC(=O)Nc3ccc(Cl)c(C(F)(F)F)c3)c(F)c2)ccn1 [regorafenib]
- syndromes such as PPES, grade 3 [10]: 19.7%
- mPFS ([10]; third-line): ~4.8 months

Compound: CCN(CC)CCNC(=O)c1c(C)[nH]c(/C=C2\C(=O)Nc3ccc(F)cc32)c1C [sunitinib]
- syndromes such as PPES, grade 3 [11]: 4%
- mPFS ([11]; second-line): approximately 5.6 months
